KCNK9 block: inhibitors of human KCNK9 two-pore domain potassium channel. HEK293 KCNK9, FluxOR thallium flux fluorescence; hits give low values. Q9NPC2. B-score at 10 µM. 310,000 tested, 1.2% active;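 active = ratio B-score over 3 SD below the library mean, with starting fluorescence within 5 SD of its mean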;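 also: negative B-score means less thallium flux so channel inhibition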
Target sequence (Q9NPC2 whole entry, looked up, the tested form may be a part): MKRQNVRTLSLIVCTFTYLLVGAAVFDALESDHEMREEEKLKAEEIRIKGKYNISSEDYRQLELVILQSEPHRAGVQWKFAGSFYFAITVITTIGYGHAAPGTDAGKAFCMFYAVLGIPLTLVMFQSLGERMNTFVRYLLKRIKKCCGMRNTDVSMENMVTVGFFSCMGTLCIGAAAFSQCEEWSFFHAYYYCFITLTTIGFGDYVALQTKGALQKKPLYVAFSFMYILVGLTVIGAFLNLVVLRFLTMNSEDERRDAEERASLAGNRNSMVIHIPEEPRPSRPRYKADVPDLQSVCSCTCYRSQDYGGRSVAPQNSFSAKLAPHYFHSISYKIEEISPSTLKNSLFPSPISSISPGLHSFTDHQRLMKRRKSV
KCNQ1 inh: inhibitors of human KCNQ1 potassium channel; CHO-K1 KCNQ1, FluxOR thallium flux fluorescence; hits give high values; B-score at 10 µM; 310,000 tested, 1.3% active; P51787;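 active = compounds whose thallium flux B-score, printed positive for inhibition, exceeds three library SD while starting fluorescence stays within three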;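 also: channel opened by potassium depolarization with thallium stimulus after 20 min compound exposure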
hERG rescue: hERG (human) protection from proarrhythmic block | Q12809 | CHO-hERG, FluxOR thallium flux, dofetilide IC70 present | activation (rescue from dofetilide block), less the hit threshold, % at 10 µM | 310,000 tested, 0.51% active | AID 1511;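 active = activation above the mean of controls blocked by dofetilide plus 5 SD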;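 also: thallium influx through hERG after potassium depolarization seen as dye fluorescence rise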
KCNQ1 act: potentiators or activators of human KCNQ1 potassium channel | CHO-K1 KCNQ1, thallium flux FluxOR fluorescence; hits give high values | B-score at 10 µM | 310,000 tested, 0.35% active;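 active = fluorescence ratio B-score, a plate-corrected score, at least three library SD, with initial intensity B-score within 5 SD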
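assay system = KCNQ1-transfected CHO-K1 cells | medium = assay buffer with matched DMSO | probe or stimulus = depolarizing K+/Tl+ stimulus, K2SO4 and Tl2SO4 each 12.5 mM in 5x stock | dosing = single dose | incubation = dye 90 min, compound 20 min, room temperature | detection = kinetic FluxOR fluorescence, 10 s baseline plus 110 s post-stimulus | evaluation = ratio B score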
KCNK3 inh: human KCNK3 channel inhibition, primary screen; CHO-KCNK3 thallium flux, FluxOR fluorescence; hits give low values; B-score at 10 µM; 340,000 tested, 0.84% active; AID 602410;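 active = B-score under library mean minus 4 SD, starting fluorescence ratio at most library mean plus 5 SD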;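 also: more negative B-score means stronger inhibition of thallium flux through KCNK3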
* = called active by the depositor; i = inactive; / = no result given. A selection: hits, their analogues and other compounds. The true share with any hit is near 3.1%.

SMILES	KCNK9 block	KCNQ1 inh	hERG rescue	KCNQ1 act	KCNK3 inh
COc1ccc(C)cc1-n1c(SCC(=O)Nc2cc(C)on2)nc2ccccc2c1=O	i	i	-10.0	i	i
CCn1c(SCC(=O)OCC(=O)N2c3ccccc3NC(=O)C2(C)C)nnc1-c1ccco1	i	i	7.0*	i	i
COC(=O)c1c(C)oc(C)c1S(=O)(=O)N(C)C1CCCCC1	i	i	-4.3	i	i
CCOC(=O)c1cnc(-n2nc(C)cc2C)nc1NNc1cc(-c2ccccc2)nc(C)n1	i	6*	-11.3	i	/
Cc1cc(Cl)c(S(=O)(=O)N/N=C/c2ccc3c(c2)OCO3)c(Cl)c1	i	10*	-11.4	i	i
O=C(NCc1cccs1)c1cc(-c2ccncc2)nc2ccc(Br)cc12	i	i	-20.9	i	/
Cc1nc(SC(C)C(=O)c2c(N)n(C)c(=O)n(C)c2=O)c2c(C)c(C)sc2n1 (stereo unspecified)	i	i	-5.8	14*	i
Cc1ccccc1SCC(=O)Nc1cc(C(F)(F)F)ccc1N1CCOCC1	i	14*	-12.1	i	i
c1coc(CNc2c3c(nc4ncnn24)CCCC3)c1	i	i	-6.5	i	i
Cc1nc(-c2cccc(NC(=O)c3cccs3)c2)cs1	i	i	-15.5	i	i
CC(CCc1ccccc1)NC(=O)c1cccs1 (stereo unspecified)	i	i	4.9*	i	i
O=C(NC(=S)Nc1nc2c(ccc3ccccc32)s1)c1cccs1	i	i	0.2	9*	i
CCN(CC)S(=O)(=O)c1ccc(N2CCc3cc(OC)c(OC)cc3C2)nc1	i	i	-5.7	i	i
O=C(CCn1c(=O)oc2ccccc21)Nc1nc2ccccc2s1	-7.24*	i	-11.3	i	i
CCOC(=O)/C(C)=N/NC(=O)c1ccc([N+](=O)[O-])cc1	i	i	10.5*	11*	i
CCC1(CC)NC(=O)N(CC(=O)Nc2ccc(OCc3ccccc3)cc2)C1=O	/	/	/	/	i
C/C(N)=C(/C#N)C(=O)COC(=O)c1cc(-c2cccc3ccccc23)nc2ccccc12	i	6*	-9.4	i	i
Cc1ccc(C)c(COC(=O)c2cccc(S(=O)(=O)N3CCCC3)c2)c1	/	/	/	/	i
Cc1ccc(C)n1-c1ccc(C(=O)N2CCC(C(N)=O)CC2)cc1	i	i	7.2*	i	i
COc1ccccc1N=Cc1c(C)[nH]n(-c2ccc(C)cc2C)c1=O	i	i	-20.6	i	i
Cc1cn([C@H]2C[C@H](O)[C@@H](CCC(=O)NCc3ccco3)O2)c(=O)[nH]c1=O	/	/	/	/	i
CCc1ccc2c(c1)c(N=NC1=NC(=O)CS1)c(O)n2CC	i	i	7.7*	16*	i
S=c1[nH]cnc2scc(-c3ccccc3)c12	i	i	60.3*	18*	i
CCOc1ccc(-n2c(-c3ccc(Br)cc3)c[n+]3c2CCCCC3)cc1	i	8*	-22.6	i	i
CC(c1ccccc1C(O)(c1ccccc1)c1ccccc1)N(C)C (stereo unspecified)	i	i	-2.1	14*	i
SMILES	KCNK9 block	KCNQ1 inh	hERG rescue	KCNQ1 act	KCNK3 inh
CNC(=O)c1nnsc1S(=O)c1ccc(Cl)cc1 (stereo unspecified)	i	i	-20.6	13*	i
O=C1c2ccccc2C(=O)N1Cc1nc2ccccc2c(=O)n1CCCn1ccnc1	i	i	9.8*	i	i
CCOc1ccc(-n2c(-c3ccc(OC)cc3)c[n+]3c2CCCCC3)cc1	i	7*	-24.9	i	i
O=C(COc1ccc(Br)cc1)Nc1ccncc1	i	i	-13.4	i	i
CSCCNC(C)=O	i	i	5.5*	i	/
COc1ccc(Nc2nnc(SCc3cn4c(C)cccc4n3)s2)cc1	i	i	-5.8	i	i
CCN1C(=O)/C(=C/c2ccc(N3CCCC3)cc2)NC1=S	i	12*	-11.3	i	i
CCC(=O)NC(=S)NNC(=O)c1ccc(OC)cc1	-7.17*	i	-7.2	i	i
O=C(CNS(=O)(=O)c1ccccc1)N/N=C/c1ccccc1[N+](=O)[O-]	i	i	-4.8	i	i
O=C(c1cc(-c2ccccc2Cl)nc2ccccc12)N1CCN(c2ccccc2O)CC1	i	6*	-25.6	i	i
Cc1ccc(/C=C2\Oc3c(ccc(O)c3CN3CCN(CCO)CC3)C2=O)cc1	i	11*	-14.4	i	i
CCOc1ccc(C(=O)Nc2cccc(C(=O)O)c2)cc1Cl	i	i	-7.2	i	i
COc1ccc(-c2cc(N)n(S(=O)(=O)c3c(F)c(F)c(F)c(F)c3F)n2)cc1OC	i	i	-36.3	8*	-10.6*
O=C(NNC(=O)c1sc2ccccc2c1Cl)Nc1ccc(Cl)cc1	i	i	-10.0	i	i
O=c1ccccn1Cc1c(F)cccc1Cl	i	i	5.2*	i	i
COc1ccc(C(=O)/C(=C\N(C)C)n2nc(C)cc2C)cc1	i	i	-8.6	i	i
Cn1nc(-c2ccccc2)c(CSc2ccccc2)c1Cl	-7.34*	i	-6.6	i	i
O=[N+]([O-])c1cc(C=Nc2cccc3c(O)cccc23)ccc1Cl	i	7*	-8.3	i	/
Cc1nn(Cc2ccccc2Cl)c(C)c1NC(=O)c1ccn(C)n1	i	i	-1.9	i	i
CCCSc1nc(N)cc(=O)[nH]1	i	i	4.7*	i	i
O=C(Cn1cnc([N+](=O)[O-])c1)Nc1cc(Oc2ccc(Cl)cc2Cl)cc([N+](=O)[O-])c1	i	8*	-7.9	i	i
COc1ccc(C(=O)NCC(=O)N/N=C(\C)Cc2ccccc2)cc1	i	i	1.6	i	i
CC(C(=O)N1CCc2ccccc21)N1CCN(S(=O)(=O)c2ccc(C(F)(F)F)cc2)CC1 (stereo unspecified)	/	/	/	/	i
CN(C)CCCNc1c2ccccc2nc2ccccc12	i	i	-7.5	i	i
COC(=O)c1cc2ccc(OC)cc2c2cc(OC)c(OC)cc12	/	/	/	/	i
SMILES	KCNK9 block	KCNQ1 inh	hERG rescue	KCNQ1 act	KCNK3 inh
CCCCN1C(=O)C(=O)N(CC(=O)N2CCc3ccccc32)C1=O	/	/	/	/	i
Cc1cc(O)cc2c1C(=O)/C(=C/c1ccco1)O2	i	11*	-11.4	i	i
CCOc1cccc(CN2CCCC(N3CCN(c4cccc(Cl)c4)CC3)C2)c1O (stereo unspecified)	i	i	-11.1	i	i
CC(C)CN(C(=O)CCNC(=O)c1ccc(Cl)cc1)c1c(N)n(CC(C)C)c(=O)[nH]c1=O	/	/	/	/	i
Cc1cccc(C)c1-n1nnnc1S(=O)(=O)Cc1ccccc1Cl	/	/	/	/	-8.73*
CC(NC(=O)COC(=O)C12CC3CC(CC(Br)(C3)C1)C2)c1ccccc1 (stereo unspecified)	/	/	/	/	i
